The record followed here is ChEMBL document CHEMBL2062476, “One pot efficient diversity oriented synthesis of polyfunctional styryl thiazolopyrimidines and their bio-evaluation as antimalarial and anti-HIV agents” (Eur J Med Chem, 2012).

Data set [1] has as its system Plasmodium falciparum. The data set is described as follows: Antimalarial activity against chloroquine sensitive Plasmodium falciparum 3D7 infected in RBCs incubated for 72 hrs by SYBRgreen dye based fluorometric assay. Format: functional, organism-based. The conditions noted are these: 3D7, 72 h. The method, boiled down: (§1)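 Parasites kept in RPMI-1640 (HEPES) with 0.5% AlbuMaxII, 0.2% glucose, 0.2% NaHCO3, 15 µM hypoxanthine, 37 °C, 5% CO2. Compounds in DMSO (10mg/mL stock), two-fold serial dilutions. Infected erythrocytes added at 4% haematocrit, 1% parasitaemia, incubated 72 h. Lysis buffer with SYBR green added for 4 h in the dark at room temp. Fluorescence read at ex 485/em 535 nm. IC50 taken from parasite DNA content relative to controls.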

In data set [2] the test system is Plasmodium falciparum. The data set can be described thus: Antimalarial activity against chloroquine resistant Plasmodium falciparum K1 infected in RBCs incubated for 72 hrs by SYBRgreen dye based fluorometric assay. The data set is classed as functional, organism-based. The settings on record: K1, 72 h. The method, boiled down:
as §1

Data set [3] in a line: Cytotoxicity against african green monkey Vero C1008 cells incubated for 72 hrs by resazurin dye based fluorometric assay. Format: cell-based. The settings on record: chlorocebus sabaeus. The method, boiled down: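 Vero (C1008) cells grown in MEM with 15% FBS, 37 °C, 5% CO2; trypsinized, seeded at 1 × 10^5 cells/mL and left to adhere overnight. Serial compound dilutions added for 72 h. Resazurin added, fluorescence read after 4 h; CC50 derived from viability.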
(The colour change of resazurin is a common sign of viable cells or microbes.)

The nature of data set [4]: Selectivity index, ratio of CC50 for african green monkey Vero C1008 cells to IC50 for chloroquine sensitive Plasmodium falciparum 3D7. The data set is classed as functional. The method, boiled down:
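SI = CC50 in Vero cells (resazurin, 72 h) divided by IC50 against P. falciparum 3D7. The IC50 came from a SYBR green assay: cultures in RPMI-1640 with 0.5% AlbuMaxII and 15 µM hypoxanthine, 4% haematocrit, 1% parasitaemia, two-fold dilutions, 72 h at 37 °C. Lysis with SYBR green for 4 h, read at ex 485/em 535 nm.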

Data set [5] can be described thus: Selectivity index, ratio of CC50 for african green monkey Vero C1008 cells to IC50 for chloroquine resistant Plasmodium falciparum K1. Format: functional. The method, boiled down:
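Vero C1008 cells grown in MEM with 15% FBS. Seeded at 1 × 10^5 cells/mL, left to adhere overnight, then exposed to serial compound dilutions for 72 h. Viability read by resazurin fluorescence after 4 h and CC50 derived. SI = CC50 / IC50 against K1, with IC50 from the 72 h SYBR green parasite assay.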

Data set [6] deals with Human immunodeficiency virus. The data set is described as follows: Inhibition of HIV reverse transcriptase activity at 10 ug/ml incubated at 37 degC for 1 hr by ELISA RT assay. The method, boiled down: (§2)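 Colorimetric ELISA kit: template/primer with dNTPs (digoxigenin- and biotin-labelled dUTP) plus HIV-1 RT in lysis buffer, 60 µl total, 37 °C for 1 h; no-RT lysis buffer as negative control. Product captured on streptavidin plate 1 h at 37 °C, anti-DIG-POD (200 mU/mL) 1 h, ABTS substrate; OD 405 nm (reference 490 nm).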
(An ELISA detects its analyte on a solid surface through an enzyme-linked reagent.)

In data set [7] the test system is Human immunodeficiency virus. The data set is described as follows: Inhibition of HIV reverse transcriptase activity at 100 ug/ml incubated at 37 degC for 1 hr by ELISA RT assay. The method, boiled down: as §2

SMILES strings stand for the structures. ≈ marks a conversion by molar mass, not a printed value.

Turning to `COc1ccc(C2C(C(=O)/C=C/c3cccs3)=C(/C=C/c3cccs3)N=C3SC=C(C)N32)cc1` (stereo not drawn), the figures for the IC50 with Plasmodium falciparum [1] and in the data set with Plasmodium falciparum [2] were 5.17 µg/mL (≈ 10.3 µM) and 2.03 µg/mL (≈ 4.04 µM), respectively. For the same molecule, the 50% cytotoxic concentration (CC50) (in general, the concentration giving 50% cytotoxicity) at 72 h in data set [3] is 235 µg/mL (≈ 468 µM). Moreover, the “Ratio CC50/IC50” value turned out to be 45.48 in data set [4] and 115.83 in data set [5]. Further, the inhibition (usually the percentage by which the read-out fell short of the control) in data set [6] amounted to 47.7%; in data set [7], 54.4%.

As for `COc1ccc(C2C(C(=O)/C=C/c3ccc4c(c3)OCO4)=C(/C=C/c3ccc4c(c3)OCO4)N=C3SC=C(C)N32)cc1` (stereo not drawn), the half-maximal inhibitory concentration (IC50) – broadly, the point on the concentration scale where inhibition reaches its midpoint – turned out to be 3.94 µg/mL (≈ 6.81 µM) in the data set on Plasmodium falciparum [1] and 1.14 µg/mL (≈ 1.97 µM) with Plasmodium falciparum [2]. Further, the half-maximal cytotoxic concentration (CC50) at 72 h in data set [3] was found to be 418 µg/mL (≈ 722 µM). In addition, in data set [4], the “Ratio CC50/IC50” value came to 106. Moreover, the inhibition in data set [6] came out at 58.8%; in data set [7], 70.8%.

For the molecule `COc1cc(/C=C\C2=C(C(=O)/C=C/c3cc(OC)c(OC)c(OC)c3)C(c3cc(OC)c(OC)c(OC)c3)N3C(C)=CSC3=N2)cc(OC)c1OC` (stereo not drawn), the values for the IC50 in the data set on Plasmodium falciparum [1] and in the data set on Plasmodium falciparum [2] were 6.82 µg/mL (≈ 9.33 µM) and less than 0.76 µg/mL, respectively. This molecule yielded a 50% cytotoxic concentration (CC50) at 72 h in data set [3] of 167 µg/mL (≈ 228 µM). In addition, the “Ratio CC50/IC50” value in data set [4] is reported as 24.44; in data set [5], more than 219.3. The inhibition in data set [6] was 48.4%; in data set [7], 55.9%.

Consider `Cc1ccnc2c1NC(=O)c1cccnc1N2C1CC1`, for which the inhibition in data set [6] stood at 97.9%.

For `COc1ccc(/C=C/C(=O)C2=C(/C=C/c3ccc(OC)cc3)N=C3SC=C(C)N3C2c2cc(OC)c(OC)c(OC)c2)cc1` (stereo not drawn), the values for the IC50 in the data set on Plasmodium falciparum [1] and with Plasmodium falciparum [2] were 1.57 µg/mL (≈ 2.57 µM) and 0.71 µg/mL (≈ 1.16 µM), respectively. In data set [3], this molecule registered a 50% cytotoxic concentration (CC50) at 72 h of 348 µg/mL (≈ 570 µM). For the same molecule, the “Ratio CC50/IC50” value in data set [4] is 221.57; in data set [5], 489.94. The inhibition in data set [6] worked out at 30.1%; in data set [7], 51.3%.

Take `CC1=CSC2=NC(/C=C/c3cccc(Cl)c3)=C(C(=O)/C=C/c3cccc(Cl)c3)C(c3ccccc3)N12` (stereo not drawn): the half-inhibitory concentration (IC50) was 0.79 µg/mL (≈ 1.49 µM) with Plasmodium falciparum [1] and 1.2 µg/mL (≈ 2.27 µM) in the data set on Plasmodium falciparum [2]. The molecule also had a CC50 at 72 h in data set [3] of 286 µg/mL (≈ 540 µM). The “Ratio CC50/IC50” value was found to be 361.96 in data set [4] and 238.29 in data set [5]. The inhibition was 15.4% in data set [6] and 54.5% in data set [7].

For `CC1=CSC2=NC(/C=C/c3ccc(Br)cc3)=C(C(=O)/C=C/c3ccc(Br)cc3)C(c3ccccc3)N12` (stereo not drawn), the IC50 in the data set on Plasmodium falciparum [1] came out at 5.38 µg/mL (≈ 8.7 µM); in the data set on Plasmodium falciparum [2] it was 2.5 µg/mL (≈ 4.04 µM). In addition, in data set [3], the CC50 at 72 h is 282 µg/mL (≈ 457 µM). The figures for the “Ratio CC50/IC50” value in data set [4] and in data set [5] were 52.48 and 112.93, respectively. Moreover, the inhibition amounted to 39.8% in data set [6] and 55.4% in data set [7].

On to `COc1ccc(C2C(C(=O)/C=C/c3ccc(F)cc3)=C(/C=C/c3ccc(F)cc3)N=C3SC=C(C)N32)cc1` (stereo not drawn), for which the IC50 with Plasmodium falciparum [1] came out at 5.15 µg/mL (≈ 9.78 µM); in the data set on Plasmodium falciparum [2], 1.09 µg/mL (≈ 2.07 µM). The molecule also displayed a CC50 at 72 h in data set [3] of 261 µg/mL (≈ 495 µM). Besides, the “Ratio CC50/IC50” value in data set [4] is given as 50.65; in data set [5] it was 239.29. Also, the inhibition in data set [6] is 9.22%; in data set [7], 41.4%.

Take `COc1cc(/C=C/C(=O)C2=C(/C=C/c3cc(OC)c(OC)c(OC)c3)N=C3SC=C(C)N3C2c2ccccc2)cc(OC)c1OC` (stereo not drawn): the half-maximal inhibitory concentration (IC50) in the data set with Plasmodium falciparum [1] was 0.5 µg/mL (≈ 0.78 µM); in the data set with Plasmodium falciparum [2], less than 0.3 µg/mL. In data set [3], this molecule yielded a cytotoxic concentration (CC50) at 72 h of 260 µg/mL (≈ 407 µM). Further, the “Ratio CC50/IC50” value is reported as 520.94 in data set [4] and more than 868.23 in data set [5]. For the same molecule, the inhibition in data set [6] was determined as 5.69%; in data set [7], 66.9%.

For the molecule `CC1=CSC2=NC(/C=C/c3ccccc3Cl)=C(C(=O)/C=C/c3ccccc3Cl)C(c3ccc(Cl)cc3)N12` (stereo not drawn), the 50% inhibitory concentration (IC50) was 5.9 µg/mL (≈ 10.5 µM) with Plasmodium falciparum [1] and 2.79 µg/mL (≈ 4.95 µM) in the data set on Plasmodium falciparum [2]. The CC50 at 72 h in data set [3] turned out to be 430 µg/mL (≈ 762 µM). Also, the “Ratio CC50/IC50” value in data set [4] came out at 72.84; in data set [5], 154.03. The figures for the inhibition in data set [6] and in data set [7] were 18% and 26.1%, respectively.

As for `CC1=CSC2=NC(/C=C/c3ccc4c(c3)OCO4)=C(C(=O)/C=C/c3ccc4c(c3)OCO4)C(c3ccccc3)N12` (stereo not drawn), the IC50 in the data set with Plasmodium falciparum [1] was 5.07 µg/mL (≈ 9.24 µM); with Plasmodium falciparum [2] it was 1.09 µg/mL (≈ 1.99 µM). In data set [3], this molecule yielded a CC50 at 72 h of 497 µg/mL (≈ 905 µM). Also, the “Ratio CC50/IC50” value in data set [4] is 97.97; in data set [5] it was 455.71.
